The text below walks through data of PMC10210236 (ACS Omega, 2023).

Data set [1] is described as follows: Equilibrium solubility / slurry experiment at pH 1.2, phase of residue. It counts as physicochemical. The settings on record: pH 1.2 (0.1 N HCl). The method in brief:
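Equilibrium slurry of salt or free base in 0.1 N HCl, pH 1.2. Undissolved residue was characterized by DSC, TGA, PXRD profile fitting against the single-crystal structure, FESEM morphology, and FESEM-EDX chloride content to detect phase conversion, such as hydrochloride formation.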

Data set [2] has as its system Sk-Mel28 cells. Briefly: Flow cytometric analysis of cell cycle. In kind it is cell-based, human. Particulars: 48 h, concentration approx. IC50. Background: Flow cytometry measures light scatter and fluorescence of single cells or particles in a stream.
For data set [3], the system named is C13* cells. Briefly: Flow cytometric analysis of cell cycle. It counts as cell-based, human. The settings on record: 48 h, concentration approx. IC50.
The test system of data set [4] is 2008 cells. Briefly: Flow cytometric analysis of cell cycle. It counts as cell-based, human. Particulars: 48 h, concentration approx. IC50.
Data set [5] can be described thus: Dissolution / intrinsic dissolution rate of pellets in pH 1.2. In kind it is physicochemical. The settings on record: neat drug; for pure drug dissolution value: gastric pH 1.2 (0.1 N HCl). The method in brief:
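Run in 0.1 N HCl, pH 1.2, simulating gastric conditions, in a 500 mL medium over 3 h with sampling from 15 to 180 min. Read-outs were cumulative amount dissolved and intrinsic dissolution rate, quantified separately for each drug component from the salt. Salt batch was scaled up by ethanol drop grinding, with phase purity checked by PXRD profile fitting. Leftover solids were characterized afterwards.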

Data set [6] deals with 2008, C13*, and Sk-Mel28 cell lines. Briefly: Flow cytometric analysis of cell cycle, statement for all three lines. In kind it is cell-based, human. The settings on record: 48 h, versus untreated.
For data set [7], the system named is BRAF^V600E melanoma cells Sk-Mel28. Put plainly: Cytotoxicity screening. The settings on record: Homo sapiens, SK-MEL-28. It counts as cell-based. The essentials: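 Sk-Mel28 (human BRAF V600E melanoma) cells treated with test compound across a dose–response range. Survival percentage relative to control was read, and IC50 was taken from the curve. Two separate experiments were each run in duplicate, reported as mean ± SEM.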

For data set [8] the following is noted: cited from earlier work.
For data set [9], the system named is ovarian cancer cell lines (A2780, 2008, A2780/CP, C13*). Briefly: Cytotoxicity screening, ovarian lines taken together. It counts as cell-based. Particulars: Homo sapiens, read-out: IC50 range in ovarian cancer cell lines.

Entries after “also recorded” stand apart in the source; their conditions may differ.

With `CC(C)(C)c1nc(-c2cccc(NS(=O)(=O)c3c(F)cccc3F)c2F)c(-c2ccnc(N)n2)s1.O` [DBF·MH], the “solubility of the phase formed at pH 1.2 (in words)” value in [1] was “comparatively less soluble; also recorded: very poor”.

Take `Cc1[nH]c2ccccc2c1CCNCc1ccc(/C=C/C(=O)NO)cc1.Cl` [PAN·HCl]: the “solubility of the phase formed at pH 1.2 (in words)” value in data set [1] is recorded as “high solubility”.

With `CC(C)(C)c1nc(-c2cccc(NS(=O)(=O)c3c(F)cccc3F)c2F)c(-c2ccnc(N)n2)s1` [DBF, dabrafenib], in data set [2], the “cells in G0G1 phase” value is 65.11%, the “cells in G2/M phase” value was 4.53%, the “cells in S phase” value amounted to 3.95% and the “hypodiploid cells (sub-G1)” value was determined as 23.46%. In data set [3], the “cells in G0G1 phase” value is on record as 68.48%, the “cells in G2/M phase” value came out at 5.28%, the “cells in S phase” value is 4.60% and the “hypodiploid cells (sub-G1)” value was 19.32%. Also, in [4], the “cells in G0G1 phase” value came to 63.91%, the “cells in G2/M phase” value was 10.76%, the “cells in S phase” value is 3.53% and the hypodiploid cells stood at 19.32%. For the same compound, the “pure drug dissolution value” in data set [5] amounted to 80 mg cm^–2 min^–1. For the same compound, the “cumulative drug dissolved, saturation value” in data set [5] (pH 1.2, 500 mL) is listed as 12.18 mg/L. In addition, the “fold increase of hypodiploid cells” value in data set [6] was ~4 fold.

The term IC50 denotes the concentration that inhibits the measured activity by half. Regarding `Cc1[nH]c2ccccc2c1CCNCc1ccc(/C=C/C(=O)NO)cc1` [PAN, panobinostat], in data set [2], the “cells in G0G1 phase” value was 42.53%, the “cells in G2/M phase” value was found to be 18.73%, the “cells in S phase” value amounted to 5.17% and the “hypodiploid cells (sub-G1)” value stood at 30.07%. Moreover, in data set [3], the “cells in G0G1 phase” value worked out at 47.46%, the “cells in G2/M phase” value stood at 10.27%, the “cells in S phase” value amounted to 6.85% and the “hypodiploid cells (sub-G1)” value amounted to 30.15%. Further, in [4], the “cells in G0G1 phase” value amounted to 37.98%, the “cells in G2/M phase” value is on record as 9.99%, the “cells in S phase” value worked out at 6.78% and the hypodiploid cells was 42.32%. Moreover, in data set [7], the IC50 was found to be 45.3 ± 12 nM. Also, the “pure drug dissolution value” in data set [5] was determined as 10 mg cm^–2 min^–1. Further, the “cumulative drug dissolved at 15 min” value in data set [5] (pH 1.2, 500 mL, 15 min) stood at 4.60 mg/L. Moreover, the “cumulative drug dissolved at 180 min” value in [5] (pH 1.2, 500 mL, 180 min) is on record as 20.81 mg/L. In addition, the “pKa (indole NH)” value in data set [8] was 8.4. The IC50 in data set [9] fell in the range of 4 to 9 nM.
